Compound activity from PubChem BioAssay.
STAT1 inh: inhibitors of IFN-gamma induced STAT1 signaling | inhibition, % at 5.5 µM | 200,000 compounds, 0.35% hits | NIH 3T3 STAT1-luciferase reporter, luminescence | AID 920;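 active means inhibition above a set limit, the mean inhibition across all tested compounds plus 3 SD, cut at about 34% in these data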
PERK inhibitor: human PERK inhibition, primary cell-based screen; CHO PERK-DD fusion, SEAP luminescence translation reporter; 220,000 compounds, 0.17% hits; inhibition, % at 5.6 µM;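 active means inhibition above the mean inhibition of all tested compounds plus 3 SD, set separately per screening campaign, cut at about 2.9% in these data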;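 further: PERK kinase domain activated by AP20187 dimerizer at 100 nM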
Platelet DG rel: modulates dense granule release in human platelets; 300,000 compounds, 0.22% hits; human platelet-rich plasma, SFLLRN dense granule ATP release, luminescence; AID 1663; inhibition, %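 (compounds screened at 7.5 µM in platelet-rich plasma)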;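 active means mean replicate score, as percent of positive control, at or above 50; inconclusive means mean below 50 but at least one replicate at or above 50; inactive means mean and every replicate below 50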
STAT3 act-1: STAT3 signaling activation. U3A cells, IL-6 STAT3-luciferase reporter, luminescence; 100% = signal with IL-6 EC80 alone. activation (% of control), % at 5.6 µM. AID 871. 190,000 compounds, 0.91% hits;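 active means activation above the screen-wide mean of compound activation plus 3 SD, cut at about 130% in these data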
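Material: STAT3-luciferase reporter U3A cells. Controls: IL-6-treated wells, 100% activation. Read-out: % activation versus median of IL-6-stimulated wells. Probe or stimulus: IL-6 stimulus at 33 ng/mL final. Timing: compound 1 h, then IL-6 6 h at 37 °C. Signal: reporter luminescence signal.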
STAT3 inh: inhibitors of IL-6 induced STAT3 signaling. U3A cells, IL-6 STAT3-luciferase reporter, luminescence; host cell line lacks STAT1. 190,000 compounds, 0.89% hits. inhibition, % at 5.5 µM;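 active means inhibition above the mean inhibition across all screened compounds plus 3 SD, cut at about 44% in these data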
STAT3 act-2: STAT3 activation, confirmation assay | shares compounds with STAT3 act-1 | U3A STAT3-luciferase reporter, IL-6 potentiation, luminescence; U3A cells lack STAT1; 100 means same as IL-6 alone | potentiation (% of control), % at 5.7 µM | 1,200 compounds, 64% hits | AID 1267;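 active means percent activation of the STAT3 luciferase reporter above a set limit taken from the earlier primary screen, cut at about 130% in these data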
NFkB act 2: NF-kappaB activation in STAT3 activator counter-screen | shares compounds with STAT3 act-1 | human cells, NF-kappaB reporter activation | activation (% of control), % at 5.7 µM | 1,200 compounds, 11% hits | AID 1309; in the data active means activation above about 120%;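 further: reporter induced by TNF-alpha stimulation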
STAT1 act: counter-screen for STAT3 activators: STAT1 activation. AID 1318. shares compounds with STAT3 act-1. 1,200 compounds, 13% hits. activation (% of control), % at 5.7 µM. NIH 3T3 STAT1-luciferase reporter, IFN-gamma, luminescence;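 active means activation above the solvent-only control well mean plus 3 SD, set per screening run, cut at about 120% in these data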
Of the large screens only hits and unclear results are named; the others gave an inactive call (follow-up assays come after a bar, where shown). This is a sample that favours compounds with a hit; in the whole collection about 1.4% have one here.

CCCCCOP(=O)(OCCCCC)C1(NS(=O)(=O)c2ccccc2)C=CC(=O)c2ccccc21 (stereo not drawn)	STAT3 act-1 137 | STAT3 act-2 inactive | NFkB act 2 inactive | STAT1 act inactive
CCOC(=O)c1[nH]c2ccccc2c1NC(=O)COC	STAT3 act-1 168 | STAT3 act-2 165 | NFkB act 2 inactive | STAT1 act inactive
COc1ccc(N=Cc2ccc(-c3ccccc3)o2)cc1	none
CCN(/C=N/S(=O)(=O)c1ccc(Cl)cc1)CC	none
CC(=O)NCCC(=O)N1CCc2c([nH]c3ccccc23)C1c1cccc(C)c1 (stereo not drawn)	STAT3 act-1 147 | STAT3 act-2 144 | NFkB act 2 inactive | STAT1 act inactive
Cn1c(=O)c2[nH]c(-c3ccccc3O)nc2n(C)c1=O	none
CCc1ccccc1NC(=O)CSc1nnc(-c2ccco2)n1N	none
COC(=O)c1sccc1NC(=O)c1ccc(Cl)s1	STAT3 act-1 143 | STAT3 act-2 176 | NFkB act 2 121 | STAT1 act inactive
C/C(CC(=O)NC1CCCCC1)=N\NC(=O)Cc1ccc(-c2ccccc2)cc1	none
CCN(CC)c1ccc(NC(=O)c2cc(Cl)ccc2OC)cc1	STAT3 act-1 162 | STAT3 act-2 151 | NFkB act 2 inactive | STAT1 act inactive
CCOc1ccccc1C1C2=C(COC2=O)Nc2cc3c(cc21)OCO3 (stereo not drawn)	STAT3 act-1 141 | STAT3 act-2 inactive | NFkB act 2 131 | STAT1 act inactive
Cn1c(-[n+]2c(-c3ccccc3)cc(-c3ccccc3)cc2-c2ccccc2)nc2c([N+](=O)[O-])cccc21	STAT3 act-1 151 | STAT3 act-2 147 | NFkB act 2 inactive | STAT1 act inactive
CC(Cl)C(=O)Nc1ccccc1C#N (stereo not drawn)	none
O=C(NCCOc1ccccc1)c1ccccc1NC(=O)C1CCCO1 (stereo not drawn)	STAT3 act-1 140 | STAT3 act-2 138 | NFkB act 2 inactive | STAT1 act 131
CCC(=O)N1c2ccc(S(=O)(=O)NCCc3ccc(OC)c(OC)c3)cc2CC1C (stereo not drawn)	none (no result: STAT1 inh, PERK inhibitor, STAT3 act-1, STAT3 inh)
COc1ccccc1-n1c(=O)c2c3c(sc2n2c(=S)[nH]nc12)CCC3	none
O=C/C(=C\Nc1ccc(Cl)cn1)c1nc2cc(Cl)ccc2o1	STAT3 act-1 145 | STAT3 act-2 inactive | NFkB act 2 inactive | STAT1 act inactive
Cn1c2ccc(Cl)cc2c2nc3ccccc3nc21	STAT3 act-1 173 | STAT3 act-2 173 | NFkB act 2 inactive | STAT1 act 131
O=C1OCC2=C1C(c1ccc(F)cc1)c1cc3c(cc1N2)OCCO3 (stereo not drawn)	STAT3 act-1 138 (no result: Platelet DG rel) | STAT3 act-2 inactive | NFkB act 2 inactive | STAT1 act inactive
Cc1ccc(-n2c(N)c(-c3nc4ccccc4n3C)sc2=S)cc1	STAT3 act-1 183 | STAT3 act-2 176 | NFkB act 2 inactive | STAT1 act inactive
CSc1cccc(NC(=S)N(CCCN2CCC(C)CC2)Cc2cccs2)c1	none
CCOC(=O)COc1ccccc1/C=C\[N+](=O)[O-]	none
Nc1nnc(Cc2c[nH]c3ccccc23)s1	STAT3 act-1 143 | STAT3 act-2 154 | NFkB act 2 inactive | STAT1 act inactive
COCCCn1c(=O)c2sccc2n2c(CCCC(=O)NCc3ccc(F)cc3)nnc12	none (no result: STAT1 inh, PERK inhibitor, STAT3 act-1, STAT3 inh)
CCOC(=O)c1oc2ccc(CNC(C)(C)C)c(Cl)c2c1C	none
COc1ccc(C(O)c2ncc(C(F)(F)F)cc2Cl)cc1 (stereo not drawn)	none (no result: STAT1 inh, PERK inhibitor, STAT3 act-1, STAT3 inh)
C#CCOc1ccc(C2C3=C(COC3=O)Nc3cc4c(cc32)OCO4)cc1OC (stereo not drawn)	STAT3 act-1 143 | STAT3 act-2 inactive | NFkB act 2 159 | STAT1 act inactive
O=C(c1ccccc1)N1CCCC(C(=O)N2CCN(c3ccccc3)CC2)C1 (stereo not drawn)	none (no result: STAT1 inh, STAT3 act-1, STAT3 inh)
COc1ccc([N+](=O)[O-])cc1C1NN=C(c2ccccc2O)S1 (stereo not drawn)	STAT3 act-1 151 | STAT3 act-2 142 | NFkB act 2 inactive | STAT1 act inactive
